Results: ChEMBL document CHEMBL1828507, “Novel diarylpyridinones, diarylpyridazinones and diarylphthalazinones as potential HIV-1 nonnucleoside reverse transcriptase inhibitors (NNRTIs)” (Bioorg Med Chem, 2011)

What was measured:
[1] = tested on: Human immunodeficiency virus 1; test: Antiviral activity against wild type HIV1 BaL in human TZM-b1 cells after 48 hrs by luciferase assay; assay type: functional, organism-based; conditions: Human immunodeficiency virus 1, BaL, TZM-b1, 48 h
Summary of the method: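 Infected with 200 TCID₅₀ HIV-1 BaL, then 48 h culture and luciferase readout. Inhibition relative to untreated controls; EC50 by nonlinear regression. Triplicate wells, at least two independent experiments.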

[2] = target: Human immunodeficiency virus type 1 reverse transcriptase (Human immunodeficiency virus 1, UniProt Q72547); test: Inhibition of wild type HIV1 reverse transcriptase
[3] = Cytotoxicity against human TZM-b1 cells infected with wild type HIV1 BaL after 48 hrs using formazan dye by WST1 assay; assay type: cell-based; conditions: TZM-bl cells infected with wild type HIV1 BaL
Summary of the method: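 WST-1 reagent added, and absorbance at 450 nm read after 90 min. Viability relative to untreated controls; CC50 by nonlinear regression. Three replicate wells, at least two independent experiments.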

[4] = Selectivity index, ratio of CC50 for human TZM-bl cells to EC50 for wild type HIV1 BaL; assay type: toxicity, cell-based; conditions: read-out: Ratio CC50/EC50
Summary of the method: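 SI taken as CC50/EC50. CC50 from a 48 h WST-1 viability assay (A450) in TZM-bl cells. EC50 from a 48 h luciferase readout in TZM-bl cells infected with 200 TCID₅₀ HIV-1 BaL after a 30 min compound pre-incubation with DEAE dextran. Both values by nonlinear regression.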

[5] = tested on: Human immunodeficiency virus 1; test: Ratio of TMC120 EC50 to compound EC50 for wild type HIV1 BaL infected in human TZM-b1 cells; assay type: functional
[6] = tested on: Human immunodeficiency virus 1; test: Antiviral activity against HIV1 BaL expressing reverse transcriptase V106A mutant infected in human TZM-bl cells after 48 hrs by luciferase assay; assay type: functional, organism-based; conditions: Human immunodeficiency virus 1, BaL
[7] = tested on: Human immunodeficiency virus 1; test: Antiviral activity against HIV1 VI829 expressing reverse transcriptase Y181C mutant infected in human TZM-bl cells after 48 hrs by luciferase assay; assay type: functional, organism-based; conditions: Human immunodeficiency virus 1, VI829, TZM-bl
[8] = tested on: Human immunodeficiency virus 1; test: Antiviral activity against wild type HIV1 VI829 infected in human TZM-b1 cells after 48 hrs by luciferase assay; assay type: functional, organism-based; conditions: Human immunodeficiency virus 1, VI829, TZM-b1, 48 h
[9] = tested on: Human immunodeficiency virus 1; test: Ratio of EC50 for HIV1 VI829 expressing reverse transcriptase Y181C mutant infected in human TZM-b1 cells to EC50 for wild type HIV1 VI829 in human TZM-b1 cells; assay type: functional
[10] = tested on: Human immunodeficiency virus 1; test: Ratio of EC50 for HIV1 BaL expressing reverse transcriptase V106A mutant infected in human TZM-bl cells to EC50 for wild type HIV1 BaL in human TZM-bl cells; assay type: functional

Compound | EC50 [1] | CC50 at 48 h [3] | selectivity ratio [4] | other results
Cc1cc(C)c(Nc2ccc(=O)n(Nc3ccc(C(F)(F)F)cc3)n2)c(C)c1 | > 10 µM | – | – | –
Cc1cc(C)c(Nc2ccc(=O)n(Nc3cccc(C#N)c3)n2)c(C)c1 | > 10 µM | 5.04 µM | < 1 | –
Cc1cc(C)c(Oc2ccc(=O)n(Nc3ccc(C#N)cc3)n2)c(C)c1 | 0.69 µM | 19.9 µM | 29 | EC50 [6]: 1.12 µM; IC50 [2]: 100 µM; EC50 [7]: > 10 µM; EC50 [8]: 0.16 µM; Ratio EC50 [9]: >64; Ratio EC50 [10]: 2
Cc1cc(C)c(Oc2ccc(=O)n(Nc3ccc(C(F)(F)F)cc3)n2)c(C)c1 | 10 µM | 21.2 µM | 2.1 | –
Cc1cc(C)c(Oc2ccc(=O)n(Nc3ccc(F)cc3)n2)c(C)c1 | 9.64 µM | 23.5 µM | 2.4 | –
Cc1cc(C)c(Oc2ccc(=O)n(Nc3cccc(C#N)c3)n2)c(C)c1 | > 10 µM | – | – | –
Cc1cc(C#N)cc(C)c1Oc1ccc(=O)n(Nc2ccc(C#N)cc2)n1 | 1.75 µM | 24.7 µM | 14 | –
Cc1cc(C#N)cc(C)c1Oc1ccc(=O)n(Nc2cccc(C#N)c2)n1 | > 10 µM | – | – | –
Cc1cc(Cl)cc(C)c1Oc1ccc(=O)n(Nc2ccc(C#N)cc2)n1 | 0.6 µM | 14.1 µM | 23 | EC50 [6]: 4.55 µM; EC50 [7]: > 10 µM; EC50 [8]: 0.5 µM; Ratio EC50 [9]: >20; Ratio EC50 [10]: 8
Cc1cc(Cl)cc(C)c1Oc1ccc(=O)n(Nc2cccc(C#N)c2)n1 | > 5 µM | – | – | –
Cc1cc(Br)cc(C)c1Oc1ccc(=O)n(Nc2ccc(C#N)cc2)n1 | 0.64 µM | > 100 µM | > 193 | EC50 [6]: 2.97 µM; EC50 [7]: > 10 µM; EC50 [8]: 0.34 µM; Ratio EC50 [9]: >29; Ratio EC50 [10]: 5
Cc1cc(C)c(Nc2ccnc(Nc3ccc(C#N)cc3)n2)c(C)c1 [DAPIVIRINE] | 0.002 µM | 2.88 µM | 1440 | EC50 [6]: 0.0025 µM; IC50 [2]: 2.5 µM; EC50 [7]: 0.0108 µM; EC50 [8]: 0.002 µM; Ratio EC50 [9]: 5.4; Ratio EC50 [10]: 1.3

Now from value to compound, other results behind:

EC50 [1] | Compound | CC50 at 48 h [3] | selectivity ratio [4] | other results
> 10 µM | Cc1cc(C)c(Nc2ccc(=O)n(Nc3ccccc3)c2)c(C)c1 | – | – | –
> 10 µM | N#Cc1ccc(Nn2cc(Nc3ccccc3)ccc2=O)cc1 | – | – | –
> 10 µM | O=c1ccc(Nc2ccccc2)cn1Nc1ccccc1 | – | – | –
> 10 µM | N#Cc1ccc(Nc2ccc(=O)n(Nc3ccc(C#N)cc3)c2)cc1 | – | – | –
1.37 µM | Cc1cc(C)c(Nc2ccc(=O)n(Nc3ccc(C#N)cc3)n2)c(C)c1 | > 100 µM | > 69 | IC50 [2]: 547 µM; Ratio EC50 [5]: 700
3.95 µM | Cc1cc(C)c(Oc2ccc(=O)n(Nc3ccc(Cl)cc3)n2)c(C)c1 | 22.3 µM | 5.6 | –
7.63 µM | Cc1cccc(C)c1Oc1ccc(=O)n(Nc2ccc(C#N)cc2)n1 | > 100 µM | > 13 | –
> 10 µM | Cc1cccc(C)c1Oc1ccc(=O)n(Nc2ccc(F)cc2)n1 | – | – | –
> 10 µM | Cc1cccc(C)c1Oc1ccc(=O)n(Nc2cccc(C#N)c2)n1 | – | – | –
> 10 µM | Cc1cccc(C)c1Oc1ccc(=O)n(Nc2ccccc2)n1 | – | – | –
3.19 µM | Cc1cc(Br)cc(C)c1Oc1ccc(=O)n(Nc2ccc(Cl)cc2)n1 | 63.5 µM | 20 | –
1.39 µM | Cc1cc(C)c(Oc2nn(Nc3ccc(C#N)cc3)c(=O)c3ccccc23)c(C)c1 | 60.4 µM | 43.3 | IC50 [2]: 928 µM
3.6 µM | Cc1cc(Cl)cc(C)c1Oc1nn(Nc2ccc(C#N)cc2)c(=O)c2ccccc12 | 51.2 µM | 14.2 | –
10 µM | Cc1cc(Cl)cc(C)c1Oc1nn(Nc2ccc(Cl)cc2)c(=O)c2ccccc12 | – | – | –
> 10 µM | Cc1cc(C)c(Nc2ccc(=O)n(Nc3ccc(C#N)cc3)c2)c(C)c1 | – | – | IC50 [2]: 760 µM
> 10 µM | Cc1cc(C)c(Nc2ccc(=O)n(Nc3ccc(C(F)(F)F)cc3)c2)c(C)c1 | – | – | –
> 10 µM | Cc1cc(C)c(Nc2ccc(=O)n(Nc3cccc(C#N)c3)c2)c(C)c1 | – | – | –
